Reference: PMC9476207 (ACS Omega, 2022)

How the values were obtained:
Assay in all cases: NCI-60 single-dose antiproliferative screen
Type in all cases: cell-based
HOP-92 = details: Homo sapiens, HOP-92, 48 h, read-out: growth percent
Method in brief: (§1)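 NCI-60 protocol. Lines were grown in RPMI 1640 with 5% FBS and 2 mM L-glutamine, plated and incubated 24 h at 37 °C; time-zero plates were TCA-fixed. The test compound was dissolved in DMSO, diluted in medium with 50 μg/mL gentamicin and given once at a final 10^-5 M (DMSO control) for 48 h. Cells were fixed with cold TCA (1 h, 4 °C) and stained with 0.4% SRB in 1% acetic acid for 10 min. Dye was dissolved in 10 mM Trizma base and read at 515 nm. Growth percent was calculated from time-zero, test and control ODs.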

HT29 = details: Homo sapiens, HT-29, 48 h, read-out: growth percent
Method in brief: as §1

MDA-MB-435 = details: Homo sapiens, MDA-MB-435, 48 h, read-out: growth percent
Method in brief: as §1

K-562 = details: Homo sapiens, K562, 48 h, read-out: growth percent
Method in brief: as §1

KM12 = details: Homo sapiens, KM12, 48 h, read-out: growth percent
Method in brief: as §1

HCT-15 = details: Homo sapiens, HCT-15, 48 h, read-out: growth percent
Method in brief: as §1

U251 = details: Homo sapiens, U-251, 48 h, read-out: growth percent
Method in brief: (§2)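 Cells grown in RPMI 1640 with 5% FBS and 2 mM L-glutamine, plated and held 24 h at 37 °C; time-zero plates TCA-fixed. DMSO stocks were diluted in gentamicin-containing medium to a final 10^-5 M, with a DMSO-only control. Exposure 48 h, 5% CO2. Adherent cells TCA-fixed 1 h at 4 °C, stained with 0.4% SRB, solubilised in 10 mM Trizma base, read at 515 nm. Growth percent derived from ODtzero, ODtest and ODctrl.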

TK-10 = details: Homo sapiens, TK-10, 48 h, read-out: growth percent
Method in brief: as §2

T-47D = details: Homo sapiens, T47D, 48 h, read-out: growth percent
Method in brief: as §2

NCI-H226 = details: Homo sapiens, NCI-H226, 48 h, read-out: growth percent
Method in brief: as §1

SNB-19 = details: Homo sapiens, SNB-19, 48 h, read-out: growth percent
Method in brief: as §2

SK-OV-3 = details: Homo sapiens, SK-OV-3, 48 h, read-out: growth percent
Method in brief: as §2

COLO205 = details: Homo sapiens, COLO 205, 48 h, read-out: growth percent
Method in brief: as §1

UO-31 = details: Homo sapiens, UO-31, 48 h, read-out: growth percent
Method in brief: as §2

NCI/ADR-RES = details: Homo sapiens, 48 h, read-out: growth percent
Method in brief: as §1

RXF 393 = details: Homo sapiens, RXF 393, 48 h, read-out: growth percent
Method in brief: as §1

786-0 = details: Homo sapiens, 786-0, 48 h, read-out: growth percent
Method in brief: as §1

OVCAR-5 = details: Homo sapiens, OVCAR-5, 48 h, read-out: growth percent
Method in brief: as §1

HS 578T = details: Homo sapiens, 48 h, read-out: growth percent
Method in brief: as §1

MCF-7 = details: Homo sapiens, MCF7, 48 h, read-out: growth percent
Method in brief: as §1

NCI-H23 = details: Homo sapiens, NCI-H23, 48 h, read-out: growth percent
Method in brief: as §1

RPMI-8226 = details: Homo sapiens, RPMI-8226, 48 h, read-out: growth percent
Method in brief: as §1

EKVX = details: Homo sapiens, 48 h, read-out: growth percent
Method in brief: as §1

NCI-H460 = details: Homo sapiens, NCI-H460, 48 h, read-out: growth percent
Method in brief: as §1

SK-MEL-5 = details: Homo sapiens, SK-MEL-5, 48 h, read-out: growth percent
Method in brief: as §2

SR = details: Homo sapiens, 48 h, read-out: growth percent
Method in brief: as §2

CAKI-1 = details: Homo sapiens, CAKI-1, 48 h, read-out: growth percent
Method in brief: as §1

SF-295 = details: Homo sapiens, SF-295, 48 h, read-out: growth percent
Method in brief: as §1

BT-549 = details: Homo sapiens, BT-549, 48 h, read-out: growth percent
Method in brief: as §1

LOX IMVI = details: Homo sapiens, 48 h, read-out: growth percent
Method in brief: as §1

MALME-3M = details: Homo sapiens, 48 h, read-out: growth percent
Method in brief: as §1

NCI-H522 = details: Homo sapiens, NCI-H522, 48 h, read-out: growth percent
Method in brief: as §1

UACC-62 = details: Homo sapiens, UACC-62, 48 h, read-out: growth percent
Method in brief: as §2

MDA-MB-468 = details: Homo sapiens, MDA-MB-468, 48 h, read-out: growth percent
Method in brief: as §1

SK-MEL-2 = details: Homo sapiens, SK-MEL-2, 48 h, read-out: growth percent
Method in brief: as §2

HCC-2998 = details: Homo sapiens, HCC 2998, 48 h, read-out: growth percent
Method in brief: as §1

Row | SMILES | activity at 10 µM (HOP-92) [%] | activity at 10 µM (HT29) [%] | activity at 10 µM (MDA-MB-435) [%] | activity at 10 µM (K-562) [%] | activity at 10 µM (KM12) [%] | activity at 10 µM (HCT-15) [%] | activity at 10 µM (U251) [%] | activity at 10 µM (TK-10) [%] | activity at 10 µM (T-47D) [%] | activity at 10 µM (NCI-H226) [%] | activity at 10 µM (SNB-19) [%] | activity at 10 µM (SK-OV-3) [%] | activity at 10 µM (COLO205) [%] | activity at 10 µM (UO-31) [%] | activity at 10 µM (NCI/ADR-RES) [%] | activity at 10 µM (RXF 393) [%] | activity at 10 µM (786-0) [%] | activity at 10 µM (OVCAR-5) [%] | activity at 10 µM (HS 578T) [%] | activity at 10 µM (MCF-7) [%] | other results
1 | COc1cc(CNC(=O)C[C@H](C)CCC=C(C)C)ccc1OCc1cn(-c2ccc(Cl)cc2)nn1 [18b, (R)-N-(4-((1-(4-Chlorophenyl)-1H-1,2,3-triazol-4-yl)methoxy)-3-methoxybenzyl)-3,7-dimethyloct-6-enamide] | 53 | 79.6 | 84.9 | 53.5 | 87.7 | 65.3 | 57.7 | 95.6 | 52.5 | 63.8 | 78.6 | 72.1 | 91.1 | 62.5 | 48 | 56.1 | 84.3 | 80.7 | 71.4 | 51.6 | activity at 10 µM (NCI-H23): 64.9%; activity at 10 µM (RPMI-8226): 75.3%; activity at 10 µM (EKVX): 75.3%; activity at 10 µM (NCI-H460): 65%; activity at 10 µM (SK-MEL-5): 62.8%; activity at 10 µM (SR): 65.8%; activity at 10 µM (CAKI-1): 45.9%; activity at 10 µM (SF-295): 55.5%; activity at 10 µM (BT-549): 87.4%; activity at 10 µM (LOX IMVI): 59.7%; activity at 10 µM (MALME-3M): 68.3%; activity at 10 µM (NCI-H522): 62.9%; activity at 10 µM (UACC-62): 65.7%; activity at 10 µM (MDA-MB-468): 41.3%; activity at 10 µM (SK-MEL-2): 83.6%; activity at 10 µM (HCC-2998): 75.9%
2 | COc1cc(CNC(=O)CCCC/C=C/C(C)C)ccc1OCc1cn(-c2ccc(C)c(C)c2)nn1 [14p, (E)-N-(4-((1-(3,4-Dimethylphenyl)-1H-1,2,3-triazol-4-yl)methoxy)-3-methoxybenzyl)-8-methylnon-6-enamide] | 80.4 | 97.8 | 104 | 74.6 | 97.5 | 71.2 | 88.3 | 109 | 73.2 | 86.9 | 95.8 | 98.6 | 106 | 75.7 | 80.6 | 98.2 | 99.8 | 107 | 90.7 | 86.9 | activity at 10 µM (NCI-H23): 74.9%; activity at 10 µM (RPMI-8226): 67.3%; activity at 10 µM (EKVX): 79.3%; activity at 10 µM (NCI-H460): 86.5%; activity at 10 µM (SK-MEL-5): 81.5%; activity at 10 µM (SR): 58.2%; activity at 10 µM (CAKI-1): 94.3%; activity at 10 µM (SF-295): 88.8%; activity at 10 µM (BT-549): 93.7%; activity at 10 µM (LOX IMVI): 84.5%; activity at 10 µM (MALME-3M): 107%; activity at 10 µM (NCI-H522): 80.7%; activity at 10 µM (UACC-62): 75.1%; activity at 10 µM (MDA-MB-468): 71.8%; activity at 10 µM (SK-MEL-2): 90.3%; activity at 10 µM (HCC-2998): 101%
3 | COc1cc(CNC(=O)CCCC/C=C/C(C)C)ccc1OCc1cn(-c2ccc(Br)cc2)nn1 [14k, (E)-N-(4-((1-(4-Bromophenyl)-1H-1,2,3-triazol-4-yl)methoxy)-3-methoxybenzyl)-8-methylnon-6-enamide] | 68.8 | 98.1 | 107 | 59.2 | 94.3 | 94 | 75.5 | 118 | 68.4 | 86.3 | 80.9 | 74.8 | 103 | 67.9 | 72 | 105 | 92 | 116 | 90.5 | 76.2 | activity at 10 µM (NCI-H23): 70.2%; activity at 10 µM (RPMI-8226): 57.4%; activity at 10 µM (EKVX): 72.7%; activity at 10 µM (NCI-H460): 72.1%; activity at 10 µM (SK-MEL-5): 72%; activity at 10 µM (SR): 67.2%; activity at 10 µM (CAKI-1): 74.3%; activity at 10 µM (SF-295): 85.4%; activity at 10 µM (BT-549): 88.1%; activity at 10 µM (LOX IMVI): 83.7%; activity at 10 µM (MALME-3M): 103%; activity at 10 µM (NCI-H522): 82.5%; activity at 10 µM (UACC-62): 63%; activity at 10 µM (MDA-MB-468): 68.2%; activity at 10 µM (SK-MEL-2): 95.2%; activity at 10 µM (HCC-2998): 88.8%
